Reference: ChEMBL document CHEMBL1132370, “8,11-dihydroxy-6-[(aminoalkyl)amino]-7H-benzo[e]perimidin-7-ones with activity in multidrug-resistant cell lines: synthesis and antitumor evaluation” (J Med Chem, 1999)
Where “and” joins values, the source holds several entries; their conditions need not be identical. Identical values can stand only once.

What was measured:
Mus musculus [1] = experiment: In vivo antileukemic activity towards P388 Murine Leukemia at a dose of 5.0 mg/kg; format: functional
HT-29 [2] = experiment: Effect of compound as percent survival at dose of 20 ng/mL on HT-29/Mx cell line after 72 hours; format: functional; details: Homo sapiens, HT-29, 72 h; read-out: Survival
How it was run: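 HT29 or mitoxantrone-resistant HT29/Mx monolayers grown in McCoy's 5A with 10% FBS and 1% 1 M Hepes at 37 °C, 5% CO2. Cells exposed to drug for 72 h. Survival measured by cell counting and given as percent of untreated control.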

HT-29 [3] = experiment: Percent inhibition at S phase of cell cycle at a dose of 25 ng/mL after 72 hours of induction in HT-29 cell line; format: functional; details: Homo sapiens, HT-29, 72 h
How it was run: (§1)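 HT29 and mitoxantrone-resistant HT29/Mx colon adenocarcinoma monolayers in McCoy's 5A with 10% FBS and 1% 1 M Hepes, 37 °C, 5% CO2. Drug exposure 72 h. Cells then fixed in 70% ice-cold ethanol, washed twice and resuspended in PBS with 30 μg/mL propidium iodide and 66 units/mL RNase A. At least 10^4 cells per sample read for DNA content by flow cytometry. G1/S/G2M fractions reported as percentages.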

Mus musculus [4] = experiment: Tumor volume inhibition administered iv at a dose of 6.7 mg/kg to nude mice bearing sc Human A2780 Xenografts; format: functional
How it was run: (§2)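 Swiss nude athymic mice carrying tumor fragments grafted sc in both flanks, 4–5 mice (8–10 tumors) per group. Tumor lines kept by sc passage. Dosing iv once weekly for 3 doses, starting at mean tumor volume ca. 80–100 mm3 (A2780, HT29/Mx: days 4, 11, 18; A2780/Dx: days 7, 14, 21). Diameters measured twice weekly; TV = d²×D/2. %TVI treated vs control assessed 3–10 days after last dose.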

Mus musculus [5] = experiment: Toxic deaths at dose of 10 mg/kg (i.v.) to nude mice bearing sc Human ovarian carcinoma tumor Xenografts tested in 4 animals; format: functional; details: route intravenous
How it was run: (§3)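 Tumor fragments of A2780, A2780/Dx or HT29/Mx grafted sc in both flanks of Swiss athymic nude mice, 4–5 mice per group. Drug given iv once weekly on 3 days: days 4, 11, 18 (A2780, HT29/Mx) or days 7, 14, 21 (A2780/Dx). Dosing started at mean tumor volume 80–100 mm3. Toxic deaths recorded as deaths/total mice.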

HT-29 [6] = experiment: Percent inhibition at S phase of cell cycle at a dose of 100n g/mL after 72 hours of induction in HT-29 cell line; format: functional, Homo sapiens; how it was run: as §1
Mus musculus [7] = experiment: In vivo antileukemic activity towards P388 Murine Leukemia at a dose of 22.5 mg/kg; format: functional
Mus musculus [8] = experiment: Long-term survivors when compound was tested for in vivo antileukemic activity towards P388 Murine Leukemia at dose of 10.0 mg/kg tested in 18 animals; format: functional
Mus musculus [9] = experiment: Antileukemic activity expressed as number of toxic deaths/total number of mice at dose 30.0 mg/kg tested in 6 animals; format: functional
HT-29 [10] = experiment: In vitro Cytotoxic activity of compound in comparison with reference compounds in human cell line HT-29; format: functional, cell-based
How it was run: (§4)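 Monolayer lines were used: A2780, A2780/Dx, DU145 and PC3 in RPMI 1640, LoVo and LoVo/Dx in Ham's F-12, and HT29 and HT29/Mx in McCoy's 5A, each with 10% FBS. Drug exposure was 72 h. […] Resistance index = IC50 in resistant / IC50 in sensitive line.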

HT-29 [11] = experiment: Percent inhibition at G2/M phase of cell cycle at a dose of 100n g/mL after 72 hours of induction in HT-29/Mx cell line; format: functional, Homo sapiens
How it was run: (§5)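 HT29 or HT29/Mx cells were treated for 72 h, then fixed in 70% ice-cold ethanol. Cells were stained with PBS containing 30 μg/mL propidium iodide and 66 units/mL RNase A, and DNA content was measured by flow cytometry on at least 10^4 cells to give G1, S and G2/M fractions.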

DU-145 = experiment: In vitro Cytotoxic activity of compound in comparison with reference compounds in human cell line DU145; format: functional, cell-based; how it was run: as §4
HT-29 [12] = experiment: Percent inhibition at G1 phase of cell cycle at a dose of 25 ng/mL after 72 hours of induction in HT-29 cell line; format: functional; details: Homo sapiens, HT-29, 72 h; how it was run: as §5
Mus musculus [13] = experiment: Tumor volume inhibition administered iv at a dose of 6.7 mg/kg to nude mice bearing sc Human A2780/Dx Xenografts; format: functional, A2780 ADR; how it was run: as §2
HT-29 [14] = experiment: Percent inhibition at G2/M phase of cell cycle at a dose of 10 ng/mL after 72 hours of induction in HT-29/Mx cell line; format: functional; details: Homo sapiens, HT-29, 72 h; how it was run: as §5
Mus musculus [15] = experiment: In vivo antileukemic activity towards P388 Murine Leukemia at a dose of 35.0 mg/kg; format: functional
Mus musculus [16] = experiment: Antileukemic activity expressed as number of toxic deaths/total number of mice at dose 35.0 mg/kg tested in 6 animals; format: functional
Mus musculus [17] = experiment: In vivo antileukemic activity towards P388 Murine Leukemia at a dose of 10.0 mg/kg, expressed as body weight change; format: functional
Mus musculus [18] = experiment: Long-term survivors when compound was tested for in vivo antileukemic activity towards P388 Murine Leukemia at dose of 1.0 mg/kg tested in 12 animals; format: functional
Mus musculus [19] = experiment: In vivo antileukemic activity towards P388 Murine Leukemia at a dose of 22.5 mg/kg, expressed as body weight change; format: functional
Mus musculus [20] = experiment: In vivo antileukemic activity towards P388 Murine Leukemia at a dose of 35.0 mg/kg, expressed as body weight change; format: functional
Mus musculus [21] = experiment: Long-term survivors when compound was tested for in vivo antileukemic activity towards P388 Murine Leukemia at dose of 2.5 mg/kg tested in 12 animals; format: functional
LoVo = experiment: In vitro Cytotoxic activity of compound in comparison with reference compounds in human cell line LoVo; format: functional, cell-based; how it was run: as §4
Mus musculus [22] = experiment: Toxic deaths at dose of 20 mg/kg (i.v.) to nude mice bearing sc Human colon carcinoma Xenografts tested in 4 animals; format: functional; details: route intravenous; how it was run: as §3
HT-29 [23] = experiment: In vitro Cytotoxic activity of compound in comparison with reference compounds in human cell line HT-29/Mx(RI); format: functional, cell-based; how it was run: as §4
K562 = experiment: Compound was tested in vitro for cytotoxicity against MDR cell line K562R (RI) (72 hr exposure to compound); format: functional, cell-based; details: Homo sapiens, K562, 72 h
How it was run: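 HL60 or K562R cells were grown in RPMI 1640 with 10% FBS and exposed to drug for 72 h. Growth was measured by Coulter cell counting, and IC50 is the concentration giving 50% growth inhibition (mean of ≥3 experiments ± SEM). Resistance index = IC50 in K562R / IC50 in sensitive K562S.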

Mus musculus [24] = experiment: In vivo antileukemic activity towards P388 Murine Leukemia at a dose of 5.0 mg/kg, expressed as body weight change; format: functional
HT-29 [25] = experiment: Percent inhibition at S phase of cell cycle at a dose of 10 ng/mL after 72 hours of induction in HT-29/Mx cell line; format: functional; details: Homo sapiens, HT-29, 72 h; how it was run: as §1
Mus musculus [26] = experiment: In vivo antileukemic activity towards P388 Murine Leukemia at a dose of 10 mg/kg, expressed as body weight change; format: functional
HT-29 [27] = experiment: Percent inhibition at G2/M phase of cell cycle at a dose of 25 ng/mL after 72 hours of induction in HT-29 cell line; format: functional; details: Homo sapiens, HT-29, 72 h; how it was run: as §1

CN(C)CCNc1ccc2ncnc3c2c1C(=O)c1c(O)ccc(O)c1-3
T/C (ratio of treated to control) (Mus musculus [1]): 147% and 167% | viability at 0.02 µg/mL (HT-29 [2]): 61% | inhibition at 0.025 µg/mL (HT-29 [3]): 19% | TVI (Mus musculus [4]): 32% | Toxic deaths (Mus musculus [5]): 0 | Inhibition (HT-29 [6]): 21% | T/C (ratio of treated to control) (Mus musculus [7]): 215% | LTS (Mus musculus [8]): 0 | Toxic deaths (Mus musculus [9]): 2 | IC50 (HT-29 [10]): 49.1 nM | Inhibition (HT-29 [11]): 58% | IC50 (DU-145): 5.7 nM | inhibition at 0.025 µg/mL (HT-29 [12]): 48% | TVI (Mus musculus [13]): 46% | inhibition at 0.01 µg/mL (HT-29 [14]): 30% | T/C (ratio of treated to control) (Mus musculus [15]): -110% | Toxic deaths (Mus musculus [16]): 5 | Body weight change (Mus musculus [17]): 0.98 BWC | LTS (Mus musculus [18]): 0 | Body weight change (Mus musculus [19]): 0.88 BWC | Body weight change (Mus musculus [20]): 0.73 BWC | LTS (Mus musculus [21]): 0 | IC50 (LoVo): 11.1 nM | Toxic deaths (Mus musculus [22]): 0 | IC50 (HT-29 [23]): 56.9 nM | IC50 (K562): 10.4 nM | Body weight change (Mus musculus [24]): 1.01 BWC and 1.02 BWC | inhibition at 0.01 µg/mL (HT-29 [25]): 7% | Body weight change (Mus musculus [26]): 0.98 BWC | inhibition at 0.025 µg/mL (HT-29 [27]): 29%
